Consider three molecules from ChEMBL document CHEMBL2163256, “6-(methylamino)hexane-1,2,3,4,5-pentanol 4-(((1S,2S)-1-hydroxy-2,3-dihydro-1H,1'H-[2,2-biinden]-2-yl)methyl)benzoate (PH46A): a novel small molecule with efficacy in murine models of colitis” (J Med Chem, 2012).

Calls of active or inactive are those of the source. No cut-off for these calls is given here.

Series [1] has as its system Mus musculus. The experiment in a line: Antiinflammatory activity against DSS-induced colitis BALB/c mouse model assessed as reduction in shortening of colon at 30 mg/kg, po qd for 7 days measured on day 7 relative to vehicle-treated control. It is filed as functional. More on the design: scale not given: the % may be the effect or the level left. The procedure, abridged:
(§1)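 Female SPF BALB/c mice, 6−8 weeks old; colitis induced by 5% DSS in tap drinking water (renewed every second day) for 7 days. Daily oral dosing for 7 days as suspension/solution in 0.5% carboxymethyl cellulose/2% Tween 80. Daily body weight; DAI per mouse each day from weight loss, occult blood and stool consistency; colon length at autopsy. Mean ± SEM, n = 6−7.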

For series [2], the system named is Mus musculus. Nature of the series: Antiinflammatory activity against DSS-induced colitis BALB/c mouse model assessed as prevention of body weigth loss at 10 mg/kg, po qd for 7 days measured on day 7 relative to vehicle-treated control. It is filed as functional. In outline: as §1
In series [3] the test system is Mus musculus. The experiment in a line: Antiinflammatory activity against DSS-induced colitis BALB/c mouse model assessed as prevention of body weigth loss at 30 mg/kg, po qd for 7 days measured on day 7 relative to vehicle-treated control. Type of series: functional. In outline: as §1
Series [4] deals with Mus musculus. Nature of the series: Antiinflammatory activity in IL-10 -/- BALB/c mouse assessed as decrease in serum SAA level at 300 mg/kg, po administered as divided dose 3 times a week for 9 weeks (reference value: 468.9 +/- 38.37 ug/ml). It is filed as functional. The procedure, abridged:
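IL-10−/− BALB/c-background mice, bred SPF, treated from 6−8 weeks of age by oral gavage of 300 mg/kg/week in distilled water (vehicle), Mon/Wed/Fri, for 9 weeks. Weight, rectal bleeding and prolapse monitored. At 9 weeks serum SAA was measured by sandwich ELISA. Proximal colon (1 cm) was fixed, H&E-stained and scored blinded by two observers (maximum 4). n = 9 vehicle, 11 treated; Student's t test.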

For series [5], the system named is Mus musculus. The experiment in a line: Antiinflammatory activity against DSS-induced colitis BALB/c mouse model assessed as reduction in histological colon damage score at 30 mg/kg, po qd for 7 days measured on day 7 relative to vehicle-treated control. It is filed as functional. More on the design: scale not given: the % may be the effect or the level left. In outline:
(§2)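 After 7 days of 5% DSS with daily oral dosing, about 1 cm distal colon was fixed in 10% formaldehyde-saline, paraffin-embedded, cut into 5 μm serial sections and H&E-stained. Scoring covered cell infiltration (0−3) and extent of injury (0−3), done blinded by two independent observers.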

Series [6] relates to Mus musculus. The experiment in a line: Antiinflammatory activity against DSS-induced colitis BALB/c mouse model assessed as decrease in myeloperoxidative activity at 30 mg/kg, po qd for 7 days measured on day 7 relative to vehicle-treated control. Type of series: functional. More on the design: scale not given: the % may be the effect or the level left. In outline: (§3)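 In the 7-day 5% DSS BALB/c colitis model with daily oral dosing, colon MPO was measured in homogenized snap-frozen colon supernatant (protein determined) by a standard method.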

The test system of series [7] is Mus musculus. The experiment in a line: Antiinflammatory activity against DSS-induced colitis BALB/c mouse model assessed as decrease in disease activity index at 30 mg/kg, po qd for 7 days measured on day 7 relative to vehicle-treated control. Type of series: functional. More on the design: scale not given: the % may be the effect or the level left. In outline:
as §1

Series [8] has as its system Mus musculus. The experiment in a line: Antiinflammatory activity against DSS-induced colitis BALB/c mouse model assessed as decrease in disease activity index at 10 mg/kg, po qd for 7 days measured on day 7 relative to vehicle-treated control. It is filed as functional. Also on record: scale not given: the % may be the effect or the level left. In outline:
as §1

The test system of series [9] is Mus musculus. Nature of the series: Antiinflammatory activity against DSS-induced colitis BALB/c mouse model assessed as decrease in disease activity index at 3 mg/kg, po qd for 7 days measured on day 7 relative to vehicle-treated control. It is filed as functional. More on the design: scale not given: the % may be the effect or the level left. The procedure, abridged: as §1

Series [10] relates to Mus musculus. The experiment in a line: Antiinflammatory activity against DSS-induced colitis BALB/c mouse model assessed as reduction in shortening of colon at 5 mg/kg, po qd for 7 days measured on day 7 relative to vehicle-treated control. Type of series: functional. More on the design: scale not given: the % may be the effect or the level left. In outline:
as §1

Series [11] deals with Mus musculus. Nature of the series: Antiinflammatory activity against DSS-induced colitis BALB/c mouse model assessed as prevention of body weigth loss at 5 mg/kg, po qd for 7 days measured on day 7 relative to vehicle-treated control. Type of series: functional. In outline:
as §1

Series [12] concerns Mus musculus. The experiment in a line: Antiinflammatory activity against DSS-induced colitis BALB/c mouse model assessed as reduction in histological colon damage score at 5 mg/kg, po qd for 7 days measured on day 7 relative to vehicle-treated control. It is filed as functional. Also on record: scale not given: the % may be the effect or the level left. The procedure, abridged: as §2

Series [13] relates to Mus musculus. Nature of the series: Antiinflammatory activity against DSS-induced colitis BALB/c mouse model assessed as reduction in TNFalpha level at 5 mg/kg, po qd for 7 days measured on day 7 relative to vehicle-treated control. It is filed as functional, organism-based. More on the design: dose 5 mg/kg. The procedure, abridged:
(§4)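 DSS colitis in female BALB/c mice (5% DSS in drinking water, 7 days, daily oral dosing). At autopsy, colon remaining after histology sampling snap-frozen, stored at −20 °C, thawed, contents removed, chopped and homogenized; supernatant protein determined. IL1b, IL6 and TNFα in colon supernatant by sandwich ELISA, expressed as ng/mg. Mean ± SEM, n = 6−7.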

For series [14], the system named is Mus musculus. The experiment in a line: Antiinflammatory activity against DSS-induced colitis BALB/c mouse model assessed as reduction in IL6 level at 5 mg/kg, po qd for 7 days measured on day 7 relative to vehicle-treated control. Also on record: dose 5 mg/kg. It is filed as functional, organism-based. In outline:
as §4

The test system of series [15] is Mus musculus. The experiment in a line: Antiinflammatory activity against DSS-induced colitis BALB/c mouse model assessed as reduction in IL1b level at 5 mg/kg, po qd for 7 days measured on day 7 relative to vehicle-treated control. More on the design: dose 5 mg/kg. It is filed as functional, organism-based. In outline: as §4
Series [16] concerns Mus musculus. The experiment in a line: Antiinflammatory activity against DSS-induced colitis BALB/c mouse model assessed as decrease in myeloperoxidative activity at 5 mg/kg, po qd for 7 days measured on day 7 relative to vehicle-treated control. It is filed as functional. Also on record: scale not given: the % may be the effect or the level left. The procedure, abridged:
as §3

Series [17] relates to Mus musculus. The experiment in a line: Antiinflammatory activity against DSS-induced colitis BALB/c mouse model assessed as decrease in disease activity index at 5 mg/kg, po qd for 7 days measured on day 7 relative to vehicle-treated control. More on the design: scale not given: the % may be the effect or the level left. Type of series: functional. The procedure, abridged: as §1

Series [18] relates to Mus musculus. The experiment in a line: Toxicity in DSS-induced colitis BALB/c mouse model assessed as overt reactions at 30 mg/kg, po qd for 7 days relative to vehicle-treated control. The note with it: in vivo, 168 h. Type of series: organism-based. Also on record: dose 30 mg/kg, route oral.
Series [19] deals with Mus musculus. The experiment in a line: Antiinflammatory activity against DSS-induced colitis BALB/c mouse model assessed as increase in colon lenght at 30 mg/kg, po qd for 7 days relative to vehicle-treated control. It is filed as functional, organism-based. More on the design: dose 30 mg/kg. The procedure, abridged:
as §1

Series [20] has as its system Mus musculus. Nature of the series: Antiinflammatory activity against DSS-induced colitis BALB/c mouse model assessed as decrease in disease activity index at 30 mg/kg, po qd for 7 days relative to vehicle-treated control. It is filed as functional, organism-based. More on the design: dose 30 mg/kg. The procedure, abridged:
as §1

As for `CNC[C@H](O)[C@@H](O)[C@H](O)[C@H](O)CO.O=C(O)c1ccc(C[C@@]2(C3=Cc4ccccc4C3)Cc3ccccc3[C@H]2O)cc1`, the Activity was 76% with Mus musculus [1]; 12.8% with Mus musculus [2]; 6.2% in the series on Mus musculus [3]; 342.7 µg/mL in the series on Mus musculus [4]; >75% in the series on Mus musculus [5]; 63% with Mus musculus [6]. Also, the Activity in the series with Mus musculus [7] came out at 80%; in the series on Mus musculus [8] it was 54%; in the series on Mus musculus [9], 24%.

Take `C[C@]12C=CC(=O)C=C1CC[C@@H]1[C@@H]2[C@@H](O)C[C@@]2(C)[C@H]1CC[C@]2(O)C(=O)CO` [PREDNISOLONE]: the Activity in the series with Mus musculus [10] worked out at 39%; in the series with Mus musculus [11], 12.6%; in the series on Mus musculus [12], 26%; in the series on Mus musculus [16] it was 54%; in the series on Mus musculus [17], 50%. Further, the result in the series with Mus musculus [13], in the series with Mus musculus [14] and with Mus musculus [15] was Active.

For the molecule `O=C(O)c1ccc(C[C@@]2(C3=Cc4ccccc4C3)Cc3ccccc3[C@@H]2O)cc1`, in the series on Mus musculus [18], the Activity entry is reported as “Non-toxic”. Also, the outcome with Mus musculus [19] was Active. For the same molecule, in the series on Mus musculus [20], the result was inactive.
